Compound activity from PubChem.
A selection: hits, their analogues and other compounds. The true share with any hit is near 2.3%.
PfHsp90 set2: growth inhibition of PfHsp90-expressing yeast, primary screen, antimalarial PfHsp90 inhibitor project, S. cerevisiae, BacTiter-Glo luminescence, single point, set 2; 310,000 tested, 0.32% active; BacTiter-Glo ATP, 48 h; yeast lacking PDR1 and PDR3 efflux regulators; inhibition, % at 9.4 µM;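 active means every replicate shows inhibition above about 80%, whatever the replicate mean, limit read from the data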;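 further: 0% = DMSO neutral controls and 100% = 20 µM radicicol positive controls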
Arr AP2 block: inhibitors of beta-arrestin/AP2 binding, primary screen, biochemical, GPCR trafficking, flow cytometry | FITC-arrestin peptide / GST-AP2 beads; AP2 beta2 appendage carries R879A mutation | inhibition, % at 10 µM | 340,000 tested, 0.31% active;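 active means inhibition above a set limit, near 3 SD of compounds lacking own fluorescence, cut at about 54% in these data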;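 further: plate controls were DMSO wells for no effect and 5 µM unlabelled arrestin peptide for full effect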
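System: GST-AP2 R879A glutathione beads; medium: PBS, Tween 20 0.05%, BSA 0.1%; reagent: fluorescein-tagged arrestin peptide at 50 nM final; schedule: pre-incubation 12 min, peptide binding 1 h, room temperature; detection: flow cytometry, FL1 (488/535 nm); read-out: inhibition as reduced fluorescein signal on beads, percent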
Rtt109 Vps75: inhibitors of C. albicans Rtt109/Vps75 HAT, primary screen, biochemical, ThioGlo CoA-SH fluorescence, plate reader | AID 540336, 2011 | inhibition, % at 34.9 µM | 330,000 tested, 0.16% active | purified Rtt109/Vps75, 4 h;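 active means inhibition of at least 50% in every replicate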
Target sequence (Q5AAJ8 whole entry, looked up): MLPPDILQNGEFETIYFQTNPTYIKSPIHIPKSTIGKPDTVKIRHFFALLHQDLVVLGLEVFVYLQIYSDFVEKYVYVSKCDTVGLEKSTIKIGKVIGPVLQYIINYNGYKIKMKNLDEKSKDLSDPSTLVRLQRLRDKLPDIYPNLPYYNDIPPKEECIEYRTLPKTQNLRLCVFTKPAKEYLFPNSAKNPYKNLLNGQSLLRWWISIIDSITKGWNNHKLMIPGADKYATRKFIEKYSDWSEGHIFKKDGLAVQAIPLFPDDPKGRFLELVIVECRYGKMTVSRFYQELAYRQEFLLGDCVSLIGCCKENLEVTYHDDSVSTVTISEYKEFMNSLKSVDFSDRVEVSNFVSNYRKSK
Glyco luc inh: increase of ERlucT glycosylation luciferase signal, primary screen, N-linked glycosylation inhibitor project, D54 ERlucT cells, luminescence, set 2 | reporter increase, % at 12.5 µM | D54 ERlucT glycosylation luciferase reporter, 24 h; percent of 100 nM tunicamycin response | 360,000 tested, 0.23% active | AID 588692, 2011;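 active means mean luciferase reporter signal, scaled so untreated is 0 and the glycosylation-blocking control 100, at or above a set limit in every replicate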;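 further: luciferase carries N-glycosylation sites so blocking glycosylation raises the light; 0% = median of neutral control wells and 100% = median of 100 nM tunicamycin wells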
PAX8 inh HTS: inhibitors of PAX8-driven TPO luciferase reporter, primary screen, RMG-I cells, single concentration; SteadyGlo, 24 h; inhibition, % at 12.6 µM; 360,000 tested, 1.2% active; AID 652154, 2013;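 active means mean replicate inhibition at least 60% with every replicate also reaching 60%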;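 further: luciferase light reporting Pax8 driven TPO promoter activity; plate controls were median of neutral control wells for no effect and mitoxantrone controls for full effect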
HIV Env fusion: inhibitors of HIV-1 Env-driven cell-cell fusion, primary screen, HeLa-JRFL effector, CEM21 target cells, luciferase | inhibition, % at 12.3 µM | AID 651610, 2012 | 360,000 tested, 1.1% active;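 active means mean replicate inhibition score of at least 50 and every replicate individually at or above 50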;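 further: 0% = plate neutral controls and 100% = maraviroc near 300 nM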
Active calls of the source: *; / = not tested or not shown; [ ] = another dose, or the depositor's remark.

SMILES	PfHsp90 set2	Arr AP2 block	Rtt109 Vps75	Glyco luc inh	PAX8 inh HTS	HIV Env fusion
COc1ccc(CC(=O)N(Cc2ccccc2)c2ccc(C)cc2)cc1OC	-6.2	-11.9	9.8	31.4*	-0.8	12.0
CC(C)(C)NC(=O)NC(=O)CN1CCCCC1	-13.1	14.7	7.3	0.1	4.1	-0.7
c1ccc2c(c1)CCN(c1ncnc3c1[nH]c1ccccc13)C2	-25.6	-0.7	-4.2	-6.5	/	87.3*
COc1ccc(S(=O)(=O)Nc2ccc3c(c2)C(=O)N([C@@H](C)CO)C[C@H](C)[C@H](CN(C)S(=O)(=O)c2ccccc2)OCCCC[C@@H](C)O3)cc1	/	/	/	/	11.9	/
Cc1ccc(S(=O)(=O)Nc2ccc3c(c2)C(=O)N([C@H](C)CO)C[C@@H](C)[C@H](CN(C)Cc2ccc(C(F)(F)F)cc2)OCCCC[C@@H](C)O3)cc1	/	/	/	/	102.4*	65.1*[16.7 µM]
CCN(CC)c1ccc(/C=N/Nc2nc3ccccc3[nH]2)cc1	/	-2.1	1.2	-18.8	80.9*	13.3
CN(C(=O)COC(=O)c1cncc(Br)c1)C1CCCCC1	3.7	16.0	12.5	-0.2	-108.1	-32.4
O=c1[nH]c(CSc2ncnc3sc(-c4ccccc4)cc23)nc2ccccc12	-30.3	-5.3	2.0	32.6*	6.2	24.3
COCCn1nnnc1CN(Cc1cccnc1)Cc1cc2cc(OC)ccc2[nH]c1=O	-6.2	0.6	-2.9	-1.5	/	/
COc1ccc(CCNC(=O)CSc2nc(N)c(C#N)c(-c3cccs3)c2C#N)cc1OC	/	0.0	9.5	1.1	/	118.6*
COc1cc(C(=O)N/N=C(\C)c2ccc3c(c2)OCO3)cc(OC)c1OC	-42.6	-6.8	3.2	34.0*	17.9	-324.6
NC(Cc1ccc(C(F)(F)F)cc1)c1csc(NC(=O)Nc2ccccc2Cl)n1 (stereo not drawn)	/	/	/	-1.2	-5.9	58.2*
O=[N+]([O-])c1cccc(COc2cccc(CN3CCCC3)c2)c1	-3.7	-0.3	-5.1	1.7	-21.0	59.5*
Cc1ccc(S(=O)(=O)N[C@@H]2CC[C@H](CCn3cc(-c4cccnc4)nn3)O[C@H]2CO)cc1	/	/	/	/	12.4	1.0[16.7 µM]
O=C(NN1C(=O)/C(=C/C=C/c2ccco2)SC1=S)c1ccccc1O	9.0	-0.3	70.0*	-0.9	16.3	-3.9
Cc1noc(C)c1NC(=O)Nc1ccc2c(c1)C(=O)N([C@@H](C)CO)C[C@@H](C)[C@@H](CN(C)S(=O)(=O)c1ccc(Cl)cc1)O2	/	/	/	/	/	-22.0[16.7 µM]
CCCN1C[C@@H](C)[C@H](OC)CN(C)C(=O)c2ccc(NC(=O)C3CC3)cc2OC[C@@H]1C	/	/	/	/	-9.9	/
COc1ccc(-c2nc(CC(=O)Nc3cccc(S(=O)(=O)NC4=NCCC4)c3)cs2)cc1	3.8	-14.5	6.9	0.3	74.3*	/
COc1ccc(S(=O)(=O)Nc2cccc3c2O[C@@H](CN(C)S(=O)(=O)c2ccc(OC)cc2)[C@@H](C)CN([C@H](C)CO)C3=O)cc1	/	/	/	/	-9.7	/
COCC(=O)N1C[C@@H](C)[C@@H](OC)CN(C)C(=O)c2ccc(NC(=O)c3ccc(F)cc3)cc2OC[C@H]1C	/	/	/	/	1.8	1.9[16.7 µM]
C#CC(=O)CC1(CN(Cc2ccccc2)C(=O)OC(C)(C)C)CCCCC1	4.8	-2.2	-1.1	20.5	76.2*	-21.9
COC(=O)C[C@@H]1C[C@H]2c3cc(NC(=O)NC4CCCCC4)ccc3O[C@H]2[C@H](CO)O1	/	/	/	/	-3.2	4.0[16.7 µM]
Oc1ccc(C[C@H]2CNC(=S)N2CC2CCCN2C[C@H](Cc2ccc(O)cc2)N2C[C@H](Cc3ccccc3)N(CC3CCCCC3)C2=S)cc1 (stereo partly drawn)	-7.5	-1.1	-7.0	-5.4	86.9*	49.0
COc1ccc(CN2CCC(C)(Oc3ccc4c(c3)OCO4)C2)c2ccccc12 (stereo not drawn)	/	/	/	-0.4	-11.3	70.4*
C[C@H]1CN([C@@H](C)CO)C(=O)c2cc(NC(=O)CCCCCC(=O)Nc3ccccc3N)ccc2O[C@@H]1CN(C)Cc1ccncc1	/	/	/	/	/	-1.1[16.7 µM]
SMILES	PfHsp90 set2	Arr AP2 block	Rtt109 Vps75	Glyco luc inh	PAX8 inh HTS	HIV Env fusion
CO[C@@H]1CN(C)C(=O)c2cc(NC(=O)c3ccccc3F)ccc2OC[C@H](C)N(C)C[C@@H]1C	/	/	/	/	-0.6	-3.0[16.7 µM]
COc1cc2c3nnc(-c4ccc(F)cc4)c-3cn(Cc3ccc(F)cc3)c2cc1OC	-17.8	8.9	-10.9	-9.3	25.7	-13.5
Cc1ccc(C(=O)OCc2nnc(-c3ccccc3)o2)s1	/	4.0	-1.5	1.4	-15.5	36.9
CCNC(=O)C[C@H]1CC[C@H]2[C@H](COc3ccc(NC(=O)Cc4ccccc4)cc3C(=O)N2C)O1	/	/	/	/	7.0	-14.2[16.7 µM]
C[C@H](CO)N1C[C@H](C)[C@@H](CN(C)S(=O)(=O)c2ccccc2)Oc2c(NC(=O)CCC(F)(F)F)cccc2C1=O	3.5	24.2	3.7	0.4	-18.7	-10.2
COc1cccc(C#Cc2ccc([C@H]3[C@@H](CO)N(C(=O)C4CCCCC4)[C@H]3C#N)cc2)c1	/	/	/	/	78.3*	6.0[16.7 µM]
O=C(O)C1CCCN1c1nc(-c2ccc(Cl)c(Cl)c2)cc(C(F)(F)F)n1 (stereo not drawn)	2.1	0.4	-3.2	-2.7	77.4*	/
CC(C)c1onc(C(=O)N2CCN(c3ccccc3)CC2)c1[N+](=O)[O-]	1.4	4.5	-5.3	-0.4	9.6	-7.7
CCOc1ccc(C(=O)Nc2ccc(Cc3ccncc3)cc2)cc1Br	0.0	42.5	-11.4	1.6	94.9*	-13.0
OCCCN=C1CCCc2c1[nH]c1ccc(Cl)cc21	-28.5	9.1	-3.3	-1.6	2.1	57.3*
O=C(C[C@@H]1C[C@H]2c3cc(NC(=O)C4CCOCC4)ccc3O[C@H]2[C@@H](CO)O1)NCc1ccccc1	/	/	/	/	-1.6	90.2*[16.7 µM]
